High-throughput results: PubChem BioAssay, several laboratories
An excerpt weighted towards active compounds, which were near 1.8% of everything screened.
PPC-1+TRAIL kill: compounds killing PPC-1 cancer cells with TRAIL present (potentiator screen, no TRAIL-free arm). AID 1443. PPC-1 cells + TRAIL, ATPLite viability luminescence. cell killing (% activity), % at 4 µM or 5 µM. 220,000 tested, 0.41% active;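 active = cell killing above 50% in the first pass at 4 µM, then a duplicate retest at 5 µM averaging 50% or more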;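 also: plate controls were cells with TRAIL plus DMSO for no effect and medium-only wells lacking cells for full effect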
C8 TRAIL sens: sensitizes caspase-8 expressing cells to TRAIL; NB7+C8 cells + TRAIL, ATPlite viability luminescence; inhibition (viability loss, TRAIL sensitization), % at 10 µM; 360,000 tested, 1% active;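 active = compounds causing at least 50% loss of cell viability in the single-dose screen, relative to plate controls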
STAT3 activator: activators of IL-6 induced STAT3 signaling; U3A cells, IL-6 STAT3-luciferase reporter, luminescence; 100% = signal with IL-6 EC80 alone; activation (% of control), % at 5.6 µM; 190,000 tested, 0.91% active; AID 871;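 active = activation above the screen-wide mean of compound activation plus 3 SD, cut at about 130% in these data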;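 also: 0% = background luminescence of wells with medium and substrate only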
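Test system: STAT3-luciferase reporter U3A cells; Detection: reporter luminescence signal; Times: 1 h compound pre-exposure, 6 h IL-6 stimulation, 37 °C; Benchmarks: IL-6-only high control; Also added: IL-6 stimulus at 33 ng/mL final.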
STAT3 blocker: inhibitors of IL-6 induced STAT3 signaling; U3A cells, IL-6 STAT3-luciferase reporter, luminescence; host cell line lacks STAT1; inhibition, % at 5.5 µM; 190,000 tested, 0.89% active;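 active = inhibition above the mean inhibition across all screened compounds plus 3 SD, cut at about 44% in these data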;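 also: 0% = DMSO only wells and 100% = 100 µM nifuroxazide control wells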
STAT1 blocker: STAT1 signaling inhibition. inhibition, % at 5.5 µM. 200,000 tested, 0.35% active. AID 920. NIH 3T3 STAT1-luciferase reporter, IFN-gamma, luminescence;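 active = inhibition above a set limit, the mean inhibition across all tested compounds plus 3 SD, cut at about 34% in these data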;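 also: 0% = IFN-gamma with DMSO and 100% = IFN-gamma with 300 µM nifuroxazide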
PPC-1 tox: PPC-1 cell cytotoxicity. shares compounds with PPC-1+TRAIL kill. cytotoxicity, % at 5 µM. 1,200 tested, 50% active. AID 1447. PPC-1 viability, ATPlite luminescence, overnight;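 active = reconfirmed compounds whose average cytotoxicity reaches 50% or more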;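 also: 0% = DMSO-treated cells and 100% = wells holding medium but no cells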
Active calls of the source: *; x = not tested or not shown.

SMILES	PPC-1+TRAIL kill	C8 TRAIL sens	STAT3 activator	STAT3 blocker	STAT1 blocker	PPC-1 tox
Cc1csc(NC(=O)c2ccccc2)n1	x	27.1	x	x	x	x
CCCn1c(CC)nc([N+](=O)[O-])c1Sc1ncn[nH]1	x	3.3	x	x	x	x
CN1CCN(CC(=O)Nc2nc3c(s2)CCCC3)CC1	10.5	-17.4	x	x	x	x
COc1ccc(C(=O)Nc2ccccc2C(=O)N/N=C/c2ccncc2)cc1OC	95.5*	94.4*	x	x	x	95.7*
O=c1c(Cl)c(N2CCCCC2)cnn1-c1nc2ccccc2[nH]1	92.0*	87.4*	12.7	103.1*	71.5*	92.1*
CCOc1ccc(-c2cc(C(=O)N3CCN(C)CC3)c3ccccc3n2)cc1	72.0*	74.7*	97.0	10.0	-16.7	67.3*
Cc1ccc(CN2CCN(CC3CC4C=CC3C4)CC2)cc1 (stereo not given)	0.1	-10.2	105.3	-6.2	-1.4	7.4
COc1ccc(C(=O)Nc2ccccc2C(=O)N2CCCCCC2)cc1	x	18.5	x	x	x	x
O=S(=O)(NC1CC1)c1ccccc1	x	-5.4	x	x	x	x
Cc1ccc2nc(Cl)c(/C=N/Nc3ccc(C(=O)O)cc3)cc2c1	87.5*	78.5*	x	x	x	87.4*
CCOC(=O)N1CCN(C(=O)c2cc(-c3ccc(OCC)cc3)nc3ccccc23)CC1	82.2*	88.8*	102.9	-0.7	-50.9	83.0*
Oc1ccc(/C=C/c2ccc3ccccc3n2)cc1	56.0*	71.7*	18.4	101.9*	71.5*	56.1*
Cc1ccc(N=C/C(C(=O)C(F)(F)F)=C(\O)c2cccs2)cc1	28.9	60.9*	27.2	83.9*	53.6*	36.5
CCCCCCCCCn1c2c(c(=N)c3c1CCC3)CCCC2	48.5	30.6	38.5	75.6*	52.1*	49.8
C(=N\Nc1ccc2ccccc2n1)/c1ccc2c(c1)OCCO2	71.0*	81.2*	13.4	108.0*	88.8*	74.8*
COC(=O)c1ccc2nc(-c3ccc4c(c3)OCO4)cn2c1	62.5*	70.4*	25.1	89.0*	66.3*	63.1*
O=[N+]([O-])c1ccc(Sc2cccc[n+]2[O-])c2nonc12	34.1	19.1	x	x	x	30.9
COc1cccc(CN(C)C(=O)c2cc(COc3ccc(-n4cncn4)cc3)on2)c1	x	14.3	x	x	x	x
O=C(COc1ccc(F)cc1Br)NCC1(N2CCOCC2)CCCCC1	x	13.0	x	x	x	x
CN(C)c1ccc(/C=C/c2nc3ccccc3s2)cc1	80.7*	91.6*	14.4	107.8*	91.0*	81.0*
O=c1c2ccccc2cnn1-c1nc2ccccc2[nH]1	94.0*	94.3*	9.0	107.3*	93.8*	93.8*
CCN(CC)S(=O)(=O)c1cc(NC(=O)COC(=O)c2c(C)noc2C)ccc1C	x	5.9	x	x	x	x
Cc1ccsc1/C=N/NC(=O)c1ccc2c(c1)OCCO2	54.1*	75.6*	x	x	x	62.8*
CC(C)CN(CC(C)C)C(=O)CN1C(=O)NC2(CCCc3ccccc32)C1=O (stereo not given)	x	6.8	x	x	x	x
CCOC(=O)c1sc(NC(C)=O)cc1C	-20.2	-6.1	96.3	3.6	-1.1	x
SMILES	PPC-1+TRAIL kill	C8 TRAIL sens	STAT3 activator	STAT3 blocker	STAT1 blocker	PPC-1 tox
COC(=O)c1cc(S(=O)(=O)N2CCOCC2)c(Cl)cc1N1CCOCC1	-1.4	-7.8	102.9	-3.2	-5.4	x
COc1ccccc1NC(=O)C(=O)/C=C(\O)c1ccccc1	0.0	27.1	x	x	x	x
C=CCN1C(=O)C(=O)N(CC(=O)c2ccc3c(c2)CCCC3)C1=O	x	-8.3	x	x	x	x
C=CCNc1ncnc2c1cnn2-c1cccc(C)c1	9.3	37.0	96.1	4.9	-43.2	x
O=c1c(-c2ccc3c(c2)OCCO3)coc2cc(O)cc(O)c12	33.8	32.2	93.2	12.4	-21.2	35.9
COc1ccc2nc(Nc3ccccc3OC)sc2c1	60.6*	69.0*	82.2	25.7	-8.4	57.1*
C[C@@H]1COC(=O)[C@H](Cc2ccc(F)cc2)CC/C=C/C[C@@H](CC(=O)N[C@@H](CO)Cc2ccccc2)C(=O)N1	x	7.4	x	x	x	x
CC(=C/c1ccccc1)/C=N/NC(=O)c1ccccn1	81.5*	85.5*	x	x	x	81.2*
Cc1cc(C(=O)COC(=O)c2cccn2C)c(C)n1Cc1ccco1	37.7	62.6*	45.5	68.9*	36.8*	23.8
